This is an account of results in ChEMBL document CHEMBL5370638.

Calls of active or inactive are those of the source. No cut-off for these calls is given here. Numbered stars: 1 amine (or outer) side, 2 acyl side, 3 side chain; on linkers, the order of the positions; unused ones are H or OH. Bridge positions count the residues as written; N and C are the ends. Square brackets hold non-standard residues; d marks the D form. Peptide text beside a SMILES is read from it. AMPB(E) = O=C(c1ccc(/N=N/c2ccc(CN[*:1])cc2)cc1)[*:2]; X3 = O=C(c1ccccc1/N=N\c1ccccc1C(=O)[*:2])[*:1]; X4 = O=C(c1ccccc1/N=N/c1ccccc1C(=O)[*:2])[*:1]; Dap = NC[C@H](N)C(=O)O

What all share (type): functional, cell-based
Assay [1] concerns the target Vasopressin V1a receptor (Homo sapiens) (UniProt P37288). As to the kind of experiment: Agonist activity at human V1a receptor transfected in HEK293 cells upto 10 uM incubated for 1 hr by IP-one HTRF assay. The method in brief:
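Stable HEK293 lines expressing hOTR, hV1aR or hV1bR (10,000 cells/well, 48 h) were preincubated in stimulation buffer for 15 min, then given ligand for 1 h at 37 °C. Z-forms were pre-irradiated at 340 nm for 1 min.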

The target is the same in assay [2]. As to the kind of experiment: Antagonist activity at human V1a receptor transfected in HEK293 cells at 10 uM relative to control. The conditions noted are these: filed as antagonist. The method in brief:
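V1aR-expressing HEK293 cells received VP (1 nM final) premixed with test compound (10 or 100 μM), incubated for 1 h at 37 °C. IP1 accumulation was measured by HTRF (665/615 nm) and normalized to basal (0%) and maximal VP (100%). […] At least three independent experiments were run, each in triplicate.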

The subject of a further assay is HEK293. Put plainly: Induction of C-terminal GFP-tagged V1b receptor internalization in HEK293 cells at 1 nM incubated for 60 mins by fluorescence microscopy analysis. The settings on record: Homo sapiens. Summed up:
(§1)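 HEK293 cells stably expressing human V1bR with C-terminal GFP were plated overnight on poly-D-lysine coverslips and serum-starved for one day. Ligands in serum-free medium were applied for 60 min; the Z-form was diode-activated at 340 nm. Cells were fixed in 4% PFA, immunostained (anti-GFP, anti-pCREB, Hoechst) and imaged confocally. pCREB signal was normalized to medium-only controls; internalization was scored from GFP location.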

Assay [3] has as its target T1, Vasopressin V1b receptor (Homo sapiens) (UniProt P47901).
T1 sequence (whole entry): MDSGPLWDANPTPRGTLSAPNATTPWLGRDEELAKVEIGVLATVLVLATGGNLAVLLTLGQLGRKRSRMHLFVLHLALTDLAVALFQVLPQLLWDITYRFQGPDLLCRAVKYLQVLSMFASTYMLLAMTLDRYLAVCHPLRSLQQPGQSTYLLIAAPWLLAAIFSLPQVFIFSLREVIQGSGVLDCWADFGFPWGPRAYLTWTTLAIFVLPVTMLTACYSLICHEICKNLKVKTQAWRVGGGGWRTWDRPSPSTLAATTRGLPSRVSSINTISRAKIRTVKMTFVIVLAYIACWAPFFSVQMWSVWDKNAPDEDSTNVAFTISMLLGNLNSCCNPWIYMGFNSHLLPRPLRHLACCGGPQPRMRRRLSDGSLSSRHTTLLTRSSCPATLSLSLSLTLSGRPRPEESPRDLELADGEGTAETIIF
As to the kind of experiment: Activation of human C-terminal GFP-tagged V1b receptor in HEK293 cells assessed as CREB phosphorylation at 1 nM incubated for 60 mins by immunostaining analysis. Summed up:
as §1

Chain of Vasopressin V1a receptor (Homo sapiens) (P37288 whole entry, looked up): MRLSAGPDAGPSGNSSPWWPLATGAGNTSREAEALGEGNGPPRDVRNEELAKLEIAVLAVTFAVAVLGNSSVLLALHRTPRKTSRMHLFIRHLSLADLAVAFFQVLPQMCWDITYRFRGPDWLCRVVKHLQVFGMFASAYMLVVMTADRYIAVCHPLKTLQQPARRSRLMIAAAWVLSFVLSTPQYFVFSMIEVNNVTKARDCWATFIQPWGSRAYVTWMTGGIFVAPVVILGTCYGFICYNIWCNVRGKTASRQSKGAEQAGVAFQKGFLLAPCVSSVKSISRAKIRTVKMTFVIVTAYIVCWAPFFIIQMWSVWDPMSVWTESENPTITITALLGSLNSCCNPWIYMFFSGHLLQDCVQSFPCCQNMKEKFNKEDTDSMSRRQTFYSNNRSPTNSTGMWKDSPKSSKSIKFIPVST

`NC(=O)CC[C@@H]1NC(=O)[C@H](Cc2ccccc2)NC(=O)[C@H](Cc2ccc(O)cc2)NC(=O)[C@@H](N)CSSC[C@@H](C(=O)NCc2ccc(/N=N/c3ccc(C(=O)NCC(N)=O)cc3)cc2)NC(=O)[C@H](CC(N)=O)NC1=O` (H-CYFQNC[AMPB(E)]G-NH2; disulfide 1-6): in assay [1], the result was inactive.

As to `NC(=O)CC[C@@H]1NC(=O)[C@H](Cc2ccccc2)NC(=O)[C@H](Cc2ccc(O)cc2)NC(=O)c2ccccc2/N=N/c2ccccc2C(=O)NC[C@@H](C(=O)N2CCC[C@H]2C(=O)N[C@@H](CCCN=C(N)N)C(=O)NCC(N)=O)NC(=O)[C@H](CC(N)=O)NC1=O` (YFQN[Dap]PRG-NH2; linker N-5 via X4), the result in assay [2] was Active.

For the compound `NC(=O)CC[C@@H]1NC(=O)[C@H](Cc2ccccc2)NC(=O)[C@H](Cc2ccc(O)cc2)NC(=O)[C@@H](N)CSSC[C@@H](C(=O)NCc2ccc(/N=N/c3ccc(C(=O)N[C@@H](CCCN=C(N)N)C(=O)NCC(N)=O)cc3)cc2)NC(=O)[C@H](CC(N)=O)NC1=O` (H-CYFQNC[AMPB(E)]RG-NH2; disulfide 1-6), the outcome in assay [1] was inactive.

Regarding `NC(=O)CC[C@@H]1NC(=O)[C@H](Cc2ccc(/N=N\c3ccccc3)cc2)NC(=O)[C@H](Cc2ccc(O)cc2)NC(=O)[C@@H](N)CSSC[C@@H](C(=O)N2CCC[C@H]2C(=O)N[C@@H](CCCN=C(N)N)C(=O)NCC(N)=O)NC(=O)[C@H](CC(N)=O)NC1=O`, the result with HEK293 was Active.

As for `NC(=O)CC[C@@H]1NC(=O)[C@H](Cc2ccc(/N=N/c3ccccc3)cc2)NC(=O)[C@H](Cc2ccc(O)cc2)NC(=O)[C@@H](N)CSSC[C@@H](C(=O)N2CCC[C@H]2C(=O)N[C@@H](CCCN=C(N)N)C(=O)NCC(N)=O)NC(=O)[C@H](CC(N)=O)NC1=O`, the outcome (in the assay on HEK293; in assay [3]) was inactive.

`NC(=O)CC[C@@H]1NC(=O)[C@H](Cc2ccccc2)NC(=O)[C@H](Cc2ccc(O)cc2)NC(=O)c2ccccc2/N=N\c2ccccc2C(=O)NC[C@@H](C(=O)N2CCC[C@H]2C(=O)N[C@@H](CCCN=C(N)N)C(=O)NCC(N)=O)NC(=O)[C@H](CC(N)=O)NC1=O` (YFQN[Dap]PRG-NH2; linker N-5 via X3): the result in assay [2] was Active.
